# Assay results published in ChEMBL document CHEMBL5058577, “EUbOPEN Chemogenomics Library 2 (Multiplex)” (2022).
# Tested on: HEK-293T
# Assay: Multiplex assay against HEK293T
# Type: toxicity, cell-based
# Conditions: human
# Method in brief: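 At seeding, live cells were stained with Hoechst33342, BioTracker Green Microtubule Cytoskeleton Dye, MitoTracker Red and Annexin V Alexa Fluor 680. After compound addition they were imaged on a CQ1 microscope at 37°C and 5% CO2, and CellPathfinder machine-learning gating sorted them into Hoechst high-intensity objects or normal cells, with normal cells further split into healthy, pyknosed or fragmented nuclei and pyknosed cells into mitotic or apoptotic. Tubulin, mitochondrial-mass and membrane-permeability phenotypes are given as per cents of cells with healthy nuclei.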
# [1] = 12 h, 1 µM, compound concentration 1 uM, replicate 1
# [2] = 12 h, 1 µM, compound concentration 1 uM, replicate 2
# [3] = 12 h, 10 µM, compound concentration 10 uM, replicate 1
# [4] = 12 h, 10 µM, compound concentration 10 uM, replicate 2
# [5] = 24 h, 1 µM, compound concentration 1 uM, replicate 1
# [6] = 24 h, 1 µM, compound concentration 1 uM, replicate 2
# [7] = 24 h, 10 µM, compound concentration 10 uM, replicate 1
# [8] = 24 h, 10 µM, compound concentration 10 uM, replicate 2
# [9] = 48 h, 1 µM, compound concentration 1 uM, replicate 1
# [10] = 48 h, 1 µM, compound concentration 1 uM, replicate 2
# [11] = 48 h, 10 µM, compound concentration 10 uM, replicate 1
# [12] = 48 h, 10 µM, compound concentration 10 uM, replicate 2
structure (smiles),measurement,setting,value
CC1(COc2ccc3c(c2)ncn3-c2ccc3cccc(N4CCC(N)CC4)c3n2)COC1 [CRENOLANIB],Population Apoptotic (%),[1],58%
same,Population Fragmented Nuclei (%),[1],14%
same,Population Healthy Nuclei (%),[1],79%
same,Population Hoechst High Intensity Objects (%),[1],3%
same,Population Membrane Permeable-Phenotype (%),[1],2%
same,Population Mitochondria Different-Phenotype (%),[1],23%
same,Population Mitotic Cells (%),[1],41%
same,Population Normal (%),[1],96%
same,Population Pyknosed Nuclei (%),[1],6%
same,Population Tubulin-Different-Phenotype (%),[1],46%
same,Total Cell Count,[1],412
same,Population Apoptotic (%),[2],34%
same,Population Fragmented Nuclei (%),[2],10%
same,Population Healthy Nuclei (%),[2],80%
same,Population Hoechst High Intensity Objects (%),[2],6%
same,Population Membrane Permeable-Phenotype (%),[2],1%
same,Population Mitochondria Different-Phenotype (%),[2],51%
same,Population Mitotic Cells (%),[2],65%
same,Population Normal (%),[2],93%
same,Population Pyknosed Nuclei (%),[2],8%
same,Population Tubulin-Different-Phenotype (%),[2],51%
same,Total Cell Count,[2],332
same,Population Apoptotic (%),[3],69%
same,Population Fragmented Nuclei (%),[3],67%
same,Population Healthy Nuclei (%),[3],13%
same,Population Hoechst High Intensity Objects (%),[3],67%
same,Population Membrane Permeable-Phenotype (%),[3],0%
same,Population Mitochondria Different-Phenotype (%),[3],84%
same,Population Mitotic Cells (%),[3],30%
same,Population Normal (%),[3],32%
same,Population Pyknosed Nuclei (%),[3],18%
same,Population Tubulin-Different-Phenotype (%),[3],68%
same,Total Cell Count,[3],423
same,Population Apoptotic (%),[4],55%
same,Population Fragmented Nuclei (%),[4],64%
same,Population Healthy Nuclei (%),[4],17%
same,Population Hoechst High Intensity Objects (%),[4],69%
same,Population Mitochondria Different-Phenotype (%),[4],90%
same,Population Mitotic Cells (%),[4],45%
same,Population Normal (%),[4],30%
same,Population Pyknosed Nuclei (%),[4],17%
same,Population Tubulin-Different-Phenotype (%),[4],50%
same,Total Cell Count,[4],376
same,Population Apoptotic (%),[5],29%
same,Population Fragmented Nuclei (%),[5],20%
same,Population Healthy Nuclei (%),[5],66%
same,Population Hoechst High Intensity Objects (%),[5],2%
same,Population Membrane Permeable-Phenotype (%),[5],2%
same,Population Mitochondria Different-Phenotype (%),[5],22%
same,Population Mitotic Cells (%),[5],70%
same,Population Normal (%),[5],97%
same,Population Pyknosed Nuclei (%),[5],12%
same,Population Tubulin-Different-Phenotype (%),[5],23%
same,Total Cell Count,[5],547
same,Population Apoptotic (%),[6],45%
same,Population Fragmented Nuclei (%),[6],15%
same,Population Healthy Nuclei (%),[6],73%
same,Population Hoechst High Intensity Objects (%),[6],6%
same,Population Membrane Permeable-Phenotype (%),[6],1%
same,Population Mitochondria Different-Phenotype (%),[6],33%
same,Population Mitotic Cells (%),[6],54%
same,Population Normal (%),[6],93%
same,Population Pyknosed Nuclei (%),[6],11%
same,Population Tubulin-Different-Phenotype (%),[6],35%
same,Total Cell Count,[6],415
same,Population Apoptotic (%),[7],72%
same,Population Fragmented Nuclei (%),[7],60%
same,Population Healthy Nuclei (%),[7],16%
same,Population Hoechst High Intensity Objects (%),[7],56%
same,Population Membrane Permeable-Phenotype (%),[7],0%
same,Population Mitochondria Different-Phenotype (%),[7],89%
same,Population Mitotic Cells (%),[7],27%
same,Population Normal (%),[7],43%
same,Population Pyknosed Nuclei (%),[7],23%
same,Population Tubulin-Different-Phenotype (%),[7],92%
same,Total Cell Count,[7],394
same,Population Fragmented Nuclei (%),[8],69%
same,Population Healthy Nuclei (%),[8],15%
same,Population Hoechst High Intensity Objects (%),[8],63%
same,Population Mitochondria Different-Phenotype (%),[8],94%
same,Population Normal (%),[8],36%
same,Population Pyknosed Nuclei (%),[8],14%
same,Population Tubulin-Different-Phenotype (%),[8],73%
same,Total Cell Count,[8],334
same,Population Apoptotic (%),[9],29%
same,Population Fragmented Nuclei (%),[9],19%
same,Population Healthy Nuclei (%),[9],72%
same,Population Hoechst High Intensity Objects (%),[9],1%
same,Population Membrane Permeable-Phenotype (%),[9],1%
same,Population Mitochondria Different-Phenotype (%),[9],17%
same,Population Mitotic Cells (%),[9],70%
same,Population Normal (%),[9],98%
same,Population Pyknosed Nuclei (%),[9],7%
same,Population Tubulin-Different-Phenotype (%),[9],10%
same,Total Cell Count,[9],844
same,Population Apoptotic (%),[10],47%
same,Population Fragmented Nuclei (%),[10],23%
same,Population Healthy Nuclei (%),[10],70%
same,Population Mitochondria Different-Phenotype (%),[10],21%
same,Population Mitotic Cells (%),[10],52%
same,Population Pyknosed Nuclei (%),[10],6%
same,Population Tubulin-Different-Phenotype (%),[10],14%
same,Total Cell Count,[10],639
same,Population Apoptotic (%),[11],86%
same,Population Fragmented Nuclei (%),[11],51%
same,Population Healthy Nuclei (%),[11],17%
same,Population Hoechst High Intensity Objects (%),[11],41%
same,Population Membrane Permeable-Phenotype (%),[11],0%
same,Population Mitochondria Different-Phenotype (%),[11],97%
same,Population Mitotic Cells (%),[11],13%
same,Population Normal (%),[11],59%
same,Population Pyknosed Nuclei (%),[11],30%
same,Population Tubulin-Different-Phenotype (%),[11],95%
same,Total Cell Count,[11],400
same,Population Apoptotic (%),[12],84%
same,Population Fragmented Nuclei (%),[12],47%
same,Population Healthy Nuclei (%),[12],22%
same,Population Hoechst High Intensity Objects (%),[12],49%
same,Population Mitochondria Different-Phenotype (%),[12],96%
same,Population Mitotic Cells (%),[12],15%
same,Population Normal (%),[12],50%
same,Population Tubulin-Different-Phenotype (%),[12],96%
same,Total Cell Count,[12],298
